Measured values reported in ChEMBL document CHEMBL1145251, “Synthesis of thiosemicarbazone and 4-thiazolidinone derivatives and their in vitro anti-Toxoplasma gondii activity” (Bioorg Med Chem Lett, 2005).

Tests used:
Toxoplasma gondii [1] = experiment: Compound tested on intracellular parasites Toxoplasma gondii in vero cells after 24 h; assay type: functional, organism-based
Procedure, shortened: (§1)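 Infected Vero cultures (tachyzoites, 1:10, 24 h at 37 °C beforehand) were exposed 24 h to compound over 0.01–30 mM, as a dilution series (0.1, 1, 10, 20, 30 mM) in triplicate per assay. Trypan blue exclusion was the read-out, and IC50 (mean ± SD) came from non-linear regression.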

Vero [2] = experiment: Compound tested on vero cells infected with Toxoplasma gondii after 24 h; assay type: functional, cell-based; details: Chlorocebus sabaeus; procedure, shortened: as §1
Toxoplasma gondii [3] = experiment: Mean number of intracellular parasites in vero cells was determined after treatment with compound (Untreated=783); assay type: functional
Vero [4] = experiment: Compound tested for percent reduction of vero cells infected with Toxoplasma gondii after 24 hr at 37 degree Centigrade (Untreated=81); assay type: functional, Chlorocebus sabaeus
Vero [5] = experiment: Compound tested for percent reduction of vero cells infected with Toxoplasma gondii after 24 h at 37 degree Celsius (Untreated=76); assay type: functional, Chlorocebus sabaeus
Toxoplasma gondii [6] = experiment: Mean number of intracellular parasites in vero cells was determined after treatment with compound (Untreated=768); assay type: functional
Toxoplasma gondii [7] = experiment: Mean number of intracellular parasites in vero cells was determined after treatment with compound (Untreated=786); assay type: functional
Vero [8] = experiment: Compound tested for percent reduction of vero cells infected with Toxoplasma gondii after 24 hr at 37 degree Centigrade (Untreated=72); assay type: functional, Chlorocebus sabaeus
Toxoplasma gondii [9] = experiment: Mean number of intracellular parasites in vero cells was determined after treatment with compound (Untreated=642); assay type: functional
Vero [10] = experiment: Compound tested for percent of vero cells infected with Toxoplasma gondii after 24 hr at 37 degree Centigrade (Untreated=84)
Toxoplasma gondii [11] = experiment: Mean number of intracellular parasites in vero cells was determined after treatment with compound (Untreated=698); assay type: functional
Vero [12] = experiment: Compound tested for percent reduction of vero cells infected with Toxoplasma gondii after 24 h at 37 degree Celsius (Untreated=65); assay type: functional, Chlorocebus sabaeus
Vero [13] = experiment: Compound tested for percent reduction of vero cells infected with Toxoplasma gondii after 24 h at 37 degree Celsius (Untreated=86); assay type: functional, Chlorocebus sabaeus
Toxoplasma gondii [14] = experiment: Mean number of intracellular parasites in vero cells was determined after treatment with compound (Untreated=663); assay type: functional
Toxoplasma gondii [15] = experiment: Mean number of intracellular parasites in vero cells was determined after treatment with compound (Untreated=732); assay type: functional
Vero [16] = experiment: Compound tested for percent reduction of vero cells infected with Toxoplasma gondii after 24 hr at 37 degree Centigrade (Untreated=85); assay type: functional, Chlorocebus sabaeus
Toxoplasma gondii [17] = experiment: Mean number of intracellular parasites in vero cells was determined after treatment with compound (Untreated=442); assay type: functional
Toxoplasma gondii [18] = experiment: Mean number of intracellular parasites in vero cells was determined after treatment with compound (Untreated=840); assay type: functional
Vero [19] = experiment: Compound tested for percent reduction of vero cells infected with Toxoplasma gondii after 24 hr at 37 degree Centigrade (Untreated=80); assay type: functional, Chlorocebus sabaeus
Toxoplasma gondii [20] = experiment: Mean number of intracellular parasites in vero cells was determined after treatment with compound (Untreated=888); assay type: functional
Vero [21] = experiment: Compound tested for percent reduction of vero cells infected with Toxoplasma gondii after 24 h at 37 degree Centigrade (Untreated=89); assay type: functional, Chlorocebus sabaeus
Toxoplasma gondii [22] = experiment: Mean number of intracellular parasites in vero cells was determined after treatment with compound (Untreated=683); assay type: functional
Toxoplasma gondii [23] = experiment: Mean number of intracellular parasites in vero cells was determined after treatment with compound (Untreated=726); assay type: functional
Vero [24] = experiment: Compound tested for percent reduction of vero cells infected with Toxoplasma gondii after 24 h at 37 degree Celsius (Untreated=87); assay type: functional, Chlorocebus sabaeus
[25] = Mean number of intracellular parasites in vero cells was determined after treatment with compound (Untreated=852); assay type: functional, Toxoplasma gondii
Toxoplasma gondii [26] = experiment: Mean number of intracellular parasites in vero cells was determined after treatment with compound (Untreated=627); assay type: functional
Toxoplasma gondii [27] = experiment: Mean number of intracellular parasites in vero cells was determined after treatment with compound (Untreated=687); assay type: functional
Vero [28] = experiment: Compound tested for percent reduction of vero cells infected with Toxoplasma gondii after 24 h at 37 degree Centigrade (Untreated=83); assay type: functional, Chlorocebus sabaeus
Toxoplasma gondii [29] = experiment: Mean number of intracellular parasites in vero cells was determined after treatment with compound (Untreated=628); assay type: functional
Toxoplasma gondii [30] = experiment: Mean number of intracellular parasites in vero cells was determined after treatment with compound (Untreated=913); assay type: functional

C/N=C(/S)N/N=C/c1ccccc1[N+](=O)[O-]
IC50 (Toxoplasma gondii [1]): 500 µM | IC50 (Vero [2]): 2000 µM | Mean number of parasites (Toxoplasma gondii [3]): 2 | Reduction (Vero [4]): 9%

N/C(S)=N/N=C/c1cccc([N+](=O)[O-])c1
IC50 (Toxoplasma gondii [1]): 100 µM | IC50 (Vero [2]): 2000 µM | Reduction (Vero [5]): 4% | Mean number of parasites (Toxoplasma gondii [6]): 3

O=C(O)CC1S/C(=N\N=C\c2cccc([N+](=O)[O-])c2)N(c2ccccc2)C1=O (centres undefined)
Mean number of parasites (Toxoplasma gondii [7]): 2 | Reduction (Vero [8]): 13%

O=[N+]([O-])c1ccccc1/C=N/N=C(\S)Nc1ccccc1
Mean number of parasites (Toxoplasma gondii [9]): 3 | IC50 (Toxoplasma gondii [1]): 500 µM | IC50 (Vero [2]): 1000 µM | Infected cells (Vero [10]): 7%

N/C(S)=N/N=C/c1ccc([N+](=O)[O-])cc1
IC50 (Toxoplasma gondii [1]): 500 µM | Mean number of parasites (Toxoplasma gondii [11]): 4 | IC50 (Vero [2]): 1500 µM | Reduction (Vero [12]): 5%

CCN1C(=O)C(CC(=O)O)S/C1=N\N=C\c1ccccc1[N+](=O)[O-] (centres undefined)
Reduction (Vero [13]): 14% | Mean number of parasites (Toxoplasma gondii [14]): 3

CCN1C(=O)C(CC(=O)O)S/C1=N\N=C\c1cccc([N+](=O)[O-])c1 (centres undefined)
Mean number of parasites (Toxoplasma gondii [15]): 3 | Reduction (Vero [16]): 19%

O=[N+]([O-])c1cccc(/C=N/N=C(\S)Nc2ccccc2)c1
IC50 (Toxoplasma gondii [1]): 80 µM | IC50 (Vero [2]): 1000 µM | Reduction (Vero [12]): 7% | Mean number of parasites (Toxoplasma gondii [17]): 11

O=C(O)CC1SC(N/N=C/c2cccc([N+](=O)[O-])c2)=NC1=O (centres undefined)
Mean number of parasites (Toxoplasma gondii [18]): 4 | IC50 (Toxoplasma gondii [1]): 500 µM | IC50 (Vero [2]): 2000 µM | Reduction (Vero [19]): 15%

CN1C(=O)C(CC(=O)O)S/C1=N\N=C\c1ccccc1[N+](=O)[O-] (centres undefined)
Mean number of parasites (Toxoplasma gondii [20]): 3 | IC50 (Toxoplasma gondii [1]): 500 µM | IC50 (Vero [2]): 2000 µM | Infected cells (Vero [10]): 15%

C/N=C(/S)N/N=C/c1ccc([N+](=O)[O-])cc1
IC50 (Toxoplasma gondii [1]): 3000 µM | Reduction (Vero [21]): 12% | IC50 (Vero [2]): 10000 µM | Mean number of parasites (Toxoplasma gondii [22]): 72

C/N=C(/S)N/N=C/c1cccc([N+](=O)[O-])c1
Mean number of parasites (Toxoplasma gondii [9]): 1 | IC50 (Toxoplasma gondii [1]): 500 µM | IC50 (Vero [2]): 1500 µM | Infected cells (Vero [10]): 9%

CC/N=C(/S)N/N=C/c1ccccc1[N+](=O)[O-]
IC50 (Toxoplasma gondii [1]): 500 µM | IC50 (Vero [2]): 2000 µM | Mean number of parasites (Toxoplasma gondii [3]): 1 | Reduction (Vero [4]): 8%

CN1C(=O)C(CC(=O)O)S/C1=N\N=C\c1ccc([N+](=O)[O-])cc1 (centres undefined)
Mean number of parasites (Toxoplasma gondii [23]): 2 | Reduction (Vero [24]): 13%

CC/N=C(/S)N/N=C/c1ccc([N+](=O)[O-])cc1
Mean number of parasites [25]: 9 | IC50 (Toxoplasma gondii [1]): 500 µM | IC50 (Vero [2]): 2500 µM | Reduction (Vero [13]): 17%

CCN1C(=O)C(CC(=O)O)S/C1=N\N=C\c1ccc([N+](=O)[O-])cc1 (centres undefined)
IC50 (Toxoplasma gondii [1]): 500 µM | IC50 (Vero [2]): 2000 µM | Reduction (Vero [19]): 7% | Mean number of parasites (Toxoplasma gondii [26]): 2

O=C(O)CC1SC(N/N=C/c2ccc([N+](=O)[O-])cc2)=NC1=O (centres undefined)
Mean number of parasites (Toxoplasma gondii [15]): 4 | IC50 (Toxoplasma gondii [1]): 500 µM | IC50 (Vero [2]): 2500 µM | Reduction (Vero [16]): 16%

O=C(O)CC1S/C(=N\N=C\c2ccccc2[N+](=O)[O-])N(c2ccccc2)C1=O (centres undefined)
Mean number of parasites (Toxoplasma gondii [27]): 2 | Reduction (Vero [28]): 8%

CN1C(=O)C(CC(=O)O)S/C1=N\N=C\c1cccc([N+](=O)[O-])c1 (centres undefined)
Mean number of parasites (Toxoplasma gondii [29]): 2 | Reduction (Vero [16]): 11%

CC/N=C(/S)N/N=C/c1cccc([N+](=O)[O-])c1
IC50 (Toxoplasma gondii [1]): 80 µM | IC50 (Vero [2]): 1000 µM | Reduction (Vero [5]): 7% | Mean number of parasites (Toxoplasma gondii [6]): 5

NC(=O)NO [HYDROXYUREA]
IC50 (Toxoplasma gondii [1]): 100 µM | Mean number of parasites (Toxoplasma gondii [30]): 186 | IC50 (Vero [2]): 100 µM | Reduction (Vero [19]): 26%

Nc1ccc(S(=O)(=O)Nc2ncccn2)cc1 [SULFADIAZINE]
IC50 (Toxoplasma gondii [1]): 100 µM | IC50 (Vero [2]): 90 µM
